ChEMBL document CHEMBL1671665, “Effect of beta-1,6-glucan inhibitors on the invasion process of Candida albicans: potential mechanism of their in vivo efficacy” (Antimicrob Agents Chemother, 2009)
Converted amounts (≈) assume the structure as drawn. The source made the active and inactive calls. The rule behind the calls is not given here.

Tests used:
[1] = system: Pichia kudriavzevii; experiment: Antifungal activity against Candida krusei ATCC 44507 by microdilution method; type: functional
How it was run: (§1)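 Broth microdilution per NCCLS M27-A2 in MOPS-buffered RPMI with Alamar Blue, incubated at 30°C. Starting inoculum 1 × 10³ to 3 × 10⁴ cells/ml. End point MIC-2: 50% reduction in A570 against drug-free control. Duplicate runs, repeated on another day if they disagreed.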

[2] = system: Candida albicans; experiment: Antifungal activity against Candida albicans ATCC 24433 in RPMI media by microdilution method; type: functional; how it was run: as §1
[3] = system: Candida albicans; experiment: Antifungal activity against Candida albicans ATCC 24433 in SDB media by microdilution method; type: functional
How it was run: (§2)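 Broth microdilution per NCCLS at 30°C, inoculum 1 × 10³ to 3 × 10⁴ cells/ml. Medium was MEM, SDB, YNB, Spider or Lee's, all without Alamar Blue. End point MIC-2: 50% drop in OD600 against drug-free control. RPMI run used MOPS-buffered RPMI with Alamar Blue read at 570 nm. Duplicates.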

[4] = system: Candida albicans; experiment: Antifungal activity against Candida albicans ATCC 24433 in YNB media by microdilution method; type: functional; how it was run: as §2
[5] = system: Saccharomyces cerevisiae; experiment: Antifungal activity against Saccharomyces cerevisiae CY-1a expressing ScKRE6 gene by microdilution method; type: functional
[6] = system: Candida albicans; experiment: Antifungal activity against Candida albicans ATCC 24433 in Spider media by microdilution method; type: functional; how it was run: as §2
[7] = system: Candida albicans; experiment: Antifungal activity against Candida albicans ATCC 24433 by microdilution method; type: functional; how it was run: as §1
[8] = system: Saccharomyces cerevisiae; experiment: Antifungal activity against Saccharomyces cerevisiae CY-4a expressing ScKRE6-CaKRE6 gene by microdilution method; type: functional
[9] = system: Candida albicans; experiment: Antifungal activity against Candida albicans ATCC 90028 by microdilution method; type: functional; how it was run: as §1
[10] = system: Candida albicans; experiment: Antifungal activity against Candida albicans ATCC 90028 assessed as absence of outer layer of the cell wall at 1 ug/ml after 6 hrs by TEM; type: functional, organism-based
How it was run: (§3)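 Budding yeast at 1 × 10³ cells/ml exposed to drug in MOPS-buffered RPMI for 6 h with shaking (legend gives 30°C). Cells fixed in 3% glutaraldehyde/0.1 M phosphate for 2 h. For mannan: stained 30 min with 10 μg/ml fluorescein–concanavalin A, fluorescence microscopy. For TEM: 2% OsO4 postfix, Spurr's resin, uranyl acetate/lead citrate stained sections.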

[11] = system: Saccharomyces cerevisiae; experiment: Antifungal activity against Saccharomyces cerevisiae CY-5a expressing ScKRE6-CaSKN1 gene by microdilution method; type: functional
[12] = system: Candida albicans; experiment: Antifungal activity against Candida albicans ATCC 24433 in MEM media by microdilution method; type: functional; how it was run: as §2
[13] = system: Saccharomyces cerevisiae; experiment: Antifungal activity against Saccharomyces cerevisiae CY-3a expressing ScKRE6-CaSKN2 gene by microdilution method; type: functional
[14] = system: Candida albicans; experiment: Antifungal activity against Candida albicans ATCC 24433 in Lee's media by microdilution method; type: functional; how it was run: as §2
[15] = system: Nakaseomyces glabratus; experiment: Antifungal activity against Candida glabrata ATCC 48435 by microdilution method; type: functional; how it was run: as §1
[16] = system: Saccharomyces cerevisiae; experiment: Antifungal activity against Saccharomyces cerevisiae AY-10c expressing ScKRE6 gene by microdilution method; type: functional
[17] = system: Candida albicans; experiment: Antifungal activity against Candida albicans ATCC 90028 assessed as inhibition of adherence of fungal cell to human A549 cells; type: functional, organism-based
How it was run: (§4)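 Yeast pretreated with drug in MOPS-buffered RPMI at 30°C overnight without shaking. 100 or 200 cells in DPBS overlaid on confluent A549 monolayers (DMEM/10% FBS), 45 min at 37°C, 5% CO2. Washed, covered with SDA, colonies counted after 48 h at 30°C. Percent reduction of adherence; triplicate, mean ± SD.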

[18] = system: Nakaseomyces glabratus; experiment: Antifungal activity against Candida glabrata ATCC 48435 assessed as inhibition of adherence of fungal cell to human A549 cells; type: functional, organism-based; how it was run: as §4
[19] = Half life in Slc::ddY mouse at 10 mg/kg, po tid administered 1 hr post infection for 1 day; type: ADME, organism-based; parameters: dose 10 mg/kg, route oral; settings: in vivo
[20] = system: Candida albicans; experiment: Antifungal activity against Candida albicans ATCC 90028 infected in reconstituted human vaginal epithelium tissue assessed as inhibition of fungal cell invasion in to the tissue at 1 ug/ml using […] and methylene blue stain by light microscopy; type: functional, organism-based
How it was run: (§5)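 RHVE (A431 keratinocytes) infected with 2 × 10⁶ ATCC 90028 cells that had been pretreated with drug. Drug also added to the maintenance medium. After 24 h at 37°C, 5% CO2, tissue fixed in formaldehyde; semithin sections stained with […]/methylene blue and examined by light microscopy.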

[21] = system: Candida albicans; experiment: Antifungal activity against Candida albicans ATCC 90028 assessed as degradation of mannan layer of the cell wall at 1 ug/ml after 6 hrs using fluorescein-conjugated concanavalin A stain by fluorescent microscopy; type: functional, organism-based; how it was run: as §3
[22] = system: Candida albicans; experiment: Antifungal activity against Candida albicans ATCC 90028 infected in reconstituted human vaginal epithelium tissue assessed as inhibition of fungal cell invasion in to the tissue at 0.25 ug/ml using […] and methylene blue stain by light microscopy; type: functional, organism-based; how it was run: as §5
[23] = system: Candida albicans; experiment: Antifungal activity against Candida albicans ATCC 90028 infected in Slc::ddY mouse assessed as survival rate at 10 mg/kg, po tid administered 1 hr post infection for 1 day measured on day 30; settings: ATCC 90028, po
[24] = system: Candida albicans; experiment: Antifungal activity against Candida albicans ATCC 90028 assessed as degradation of mannan layer of the cell wall at >0.25 ug/ml after 6 hrs using fluorescein-conjugated concanavalin A stain by fluorescent microscopy; type: functional, organism-based; how it was run: as §3
[25] = system: Nakaseomyces glabratus; experiment: Inhibition of beta-1.6-glucan synthesis in Candida glabrata ATCC 48435 assessed as [14C] glucose incorporation after 3 hrs; type: functional, organism-based
How it was run: (§6)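 Exponential cells suspended in RPMI 1640 (A595 about 0.6) with drug and [14C]glucose, 3 h at 30°C with occasional shaking. Cells extracted with 3% NaOH at 80°C for 1 h; mannan precipitated with Fehling's reagent. Insoluble fraction digested overnight with Zymolyase to separate β-1,6-glucan. Percent change in incorporated radioactivity against control.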

[26] = system: Pichia kudriavzevii; experiment: Inhibition of beta-1.6-glucan synthesis in Candida krusei ATCC 44507 assessed as [14C] glucose incorporation after 3 hrs; type: functional, organism-based; how it was run: as §6
[27] = system: Candida albicans; experiment: Antifungal activity against Candida albicans ATCC 90028 assessed as inhibition of hyphal elongation at 0.25 ug/ml in Spider medium using crystal violet stain by light microscopy; type: functional, organism-based
[28] = system: Candida albicans; experiment: Antifungal activity against Candida albicans ATCC 90028 assessed as inhibition of hyphal elongation at 0.25 ug/ml in Lee's medium using crystal violet stain by light microscopy; type: functional, organism-based
[29] = system: Pichia kudriavzevii; experiment: Antifungal activity against Candida krusei ATCC 44507 assessed as inhibition of adherence of fungal cell to human A549 cells; type: functional, organism-based; how it was run: as §4
[30] = system: Candida albicans; experiment: Inhibition of beta-1.6-glucan synthesis in Candida albicans ATCC 90028 assessed as [14C] glucose incorporation at 0.063 ug/ml after 3 hrs; type: functional, organism-based; how it was run: as §6
[31] = Cmax in Slc::ddY mouse at 10 mg/kg, po tid administered 1 hr post infection for 1 day; type: ADME, organism-based; parameters: dose 10 mg/kg, route oral; settings: in vivo
[32] = system: Nakaseomyces glabratus; experiment: Antifungal activity against Candida glabrata ATCC 48435 infected in Slc::ddY mouse assessed as survival rate at 10 mg/kg, po tid administered 1 hr post infection for 1 day measured on day 14; type: functional
How it was run: (§7)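 Five-week-old female Slc:ddY mice, made neutropenic with cyclophosphamide 200 mg/kg ip 4 days before and 1 day after infection. SDA-grown cells in 0.1% Tween 80 saline were injected into the tail vein: C. albicans 2.6 × 10⁴ cells, C. glabrata 2.4 × 10⁸ cells. Oral dosing at 1, 4 and 7 h post-infection. Controls got 5% glucose with 1% lactic acid. 10 mice/group; mortality followed 14 or 30 days.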

[33] = system: Candida albicans; experiment: Antifungal activity against Candida albicans ATCC 90028 assessed as inhibition of hyphal elongation at 0.25 ug/ml in HFM-7 medium using crystal violet stain by light microscopy; type: functional, organism-based
[34] = system: Nakaseomyces glabratus; experiment: Antifungal activity against Candida glabrata ATCC 48435 infected in Slc::ddY mouse assessed as survival rate at 3.3 mg/kg, po tid administered 1 hr post infection for 1 day measured on day 14; type: functional; how it was run: as §7
[35] = system: Candida albicans; experiment: Inhibition of beta-1.6-glucan synthesis in Candida albicans ATCC 90028 assessed as [14C] glucose incorporation after 3 hrs; type: functional, organism-based; how it was run: as §6

Compound: Cc1c(-c2ccccc2)c(N2CC[C@H](N(C)C)C2)n2c(nc3ccccc32)c1C#N
- MIC [1]: 0.25 µg/mL (≈ 0.632 µM)
- MIC [2]: > 16 µg/mL
- MIC [3]: 2 µg/mL (≈ 5.06 µM)
- MIC [4]: 16 µg/mL (≈ 40.5 µM)
- MIC [5]: 0.125 µg/mL (≈ 0.316 µM)
- MIC [6]: 0.063 µg/mL (≈ 0.159 µM)
- MIC [7]: > 32 µg/mL
- MIC [8]: 0.125 µg/mL (≈ 0.316 µM)
- MIC [9]: > 32 µg/mL
- Activity [10]: Active
- MIC [11]: 0.25 µg/mL (≈ 0.632 µM)
- MIC [12]: > 16 µg/mL
- MIC [13]: 0.125 µg/mL (≈ 0.316 µM)
- MIC [14]: 0.125 µg/mL (≈ 0.316 µM)
- MIC [15]: 0.016 µg/mL (≈ 0.0405 µM)
- MIC [16]: 0.125 µg/mL (≈ 0.316 µM)

Compound: CCc1c(C)c(C#N)c2nc3ccccc3n2c1NCCN(CC)CC
- MIC [1]: 16 µg/mL (≈ 45.8 µM)
- MIC [5]: 8 µg/mL (≈ 22.9 µM)
- MIC [7]: 8 µg/mL (≈ 22.9 µM)
- MIC [8]: 16 µg/mL (≈ 45.8 µM)
- MIC [9]: 16 µg/mL (≈ 45.8 µM)
- MIC [11]: 16 µg/mL (≈ 45.8 µM)
- MIC [13]: 8 µg/mL (≈ 22.9 µM)
- MIC [15]: 1 µg/mL (≈ 2.86 µM)
- MIC [16]: 8 µg/mL (≈ 22.9 µM)

Compound: Cc1c(-c2ccccc2)c(N2CC[C@H](N(C)C)C2)n2c(nc3ncccc32)c1C#N
- MIC [1]: 0.5 µg/mL (≈ 1.26 µM)
- MIC [2]: > 16 µg/mL
- Activity [17]: Active
- MIC [3]: 4 µg/mL (≈ 10.1 µM)
- MIC [4]: 16 µg/mL (≈ 40.4 µM)
- MIC [5]: 0.5 µg/mL (≈ 1.26 µM)
- Activity [18]: Active
- half-life [19]: 4.4 h
- Activity [20]: Active
- Activity [21]: Active
- MIC [6]: 0.125 µg/mL (≈ 0.315 µM)
- MIC [7]: > 32 µg/mL
- MIC [8]: 0.25 µg/mL (≈ 0.631 µM)
- Activity [22]: Active
- survival at 10 mg/kg [23]: 50%
- MIC [9]: > 32 µg/mL
- Activity [24]: Active
- inhibition [25]: Active
- inhibition [26]: Active
- Activity [27]: Active
- Activity [28]: Active
- Activity [29]: Active
- inhibition [30]: Active
- MIC [11]: 0.25 µg/mL (≈ 0.631 µM)
- MIC [12]: > 16 µg/mL
- MIC [13]: 0.25 µg/mL (≈ 0.631 µM)
- MIC [14]: 0.125 µg/mL (≈ 0.315 µM)
- Cmax [31]: 710 ng/mL
- survival at 10 mg/kg [32]: 100%
- Activity [33]: Active
- MIC [15]: 0.125 µg/mL (≈ 0.315 µM)
- survival at 3.3 mg/kg [34]: 90%
- MIC [16]: 0.25 µg/mL (≈ 0.631 µM)
- inhibition [35]: Active
